According to article PMC10839140 (Iranian Journal of Medical Sciences, 2024):
Where two headings read alike, the source gives them in different places.

Key:
HEK-293 cell line [1] = assay: MTT cytotoxicity assay, HEK-293 cells; format: cell-based; conditions: for IC50: read-out: half-maximal inhibitory concentration
fibroblast cell line [2] = assay: MTT cytotoxicity assay, fibroblast cells; format: cell-based; conditions: for IC50: Fibroblast, read-out: half-maximal inhibitory concentration; for percentage of cell viability was reduced by: fibroblast cells treated for 48 hours (abstract; concentration not stated there)
[3] = test system: SkBr3 breast cancer cell line; assay: MTT cytotoxicity assay, SkBr3 cells; format: cell-based, human; conditions: read-out: half-maximal inhibitory concentration
fibroblast cell line [4] = assay: Apoptosis analysis, annexin V-FITC/PI flow cytometry, fibroblast cells; format: cell-based; conditions: PINO 575 μM, LARI 500 μM
[5] = test system: SkBr3 breast cancer cell line; assay: Apoptosis analysis, annexin V-FITC/PI flow cytometry, SkBr3 cells; format: cell-based, human; conditions: PINO 575 μM, LARI 500 μM
HEK-293 cell line [6] = assay: Real-time PCR of apoptosis and cell cycle genes, HEK-293 cells; format: cell-based; conditions: 24 and 48 hours, PINO 575, LARI 500, PTOX 0.175 μM, vs untreated cells
Method in brief: (§1)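 Cells grown at 37 °C, 5% CO₂: HEK-293 in DMEM/F12 with 10% FBS and penicillin/streptomycin, SkBr3 in supplemented DMEM. Vehicle control was methanol at 1% v/v final. Total RNA was DNase I-treated, and 3 µg was reverse-transcribed. Real-time PCR used GAPDH as the internal control and no-cDNA negative controls. Fold change was calculated by 2^-ΔΔCT, as the mean±SD of three experiments.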

[7] = test system: SkBr3 breast cancer cell line; assay: Real-time PCR of apoptosis and cell cycle genes, SkBr3 cells; format: cell-based, human; conditions: 24 and 48 hours, PINO 575, LARI 500, PTOX 0.175 μM, vs untreated cells
Method in brief: as §1

HEK-293 cell line [8] = assay: Apoptosis analysis, annexin V-FITC/PI flow cytometry, HEK-293 cells; format: cell-based; conditions: PINO 575 μM, LARI 500 μM

| Compound | IC50 (HEK-293 cell line [1]; Homo sapiens, HEK293, 24 h) | IC50 (HEK-293 cell line [1]; Homo sapiens, HEK293, 48 h) | IC50 (fibroblast cell line [2]; 24 h) | IC50 (fibroblast cell line [2]; 48 h) | percentage of cell viability was reduced by (fibroblast cell line [2]) | IC50 ([3]; Homo sapiens, SK-BR-3, 24 h) | IC50 ([3]; Homo sapiens, SK-BR-3, 48 h) | increase of apoptosis compared to control cells (fibroblast cell line [4]; 24 hours) | increase of apoptosis compared to control cells (fibroblast cell line [4]; 48 hours) | increase of apoptosis compared to control cells ([5]; SKBR3, 24 hours) | increase of apoptosis compared to control cells ([5]; SKBR3, 48 hours) | expression of pro-apoptotic BAX and FAS genes and CDKN1A inhibitory gene (HEK-293 cell line [6]) | expression of pro-apoptotic BAX and FAS genes and CDKN1A inhibitory gene [7] | increase of apoptosis compared to control cells (HEK-293 cell line [8]; HEK-293, 24 hours) | increase of apoptosis compared to control cells (HEK-293 cell line [8]; HEK-293, 48 hours) | other results |
| --- | --- | --- | --- | --- | --- | --- | --- | --- | --- | --- | --- | --- | --- | --- | --- | --- |
| COc1cc(C[C@H]2CO[C@H](c3ccc(O)c(OC)c3)[C@H]2CO)ccc1O [Lariciresinol, lariciresinol] | 550 µM | 475 µM | 475 µM | 400 µM | 47% | 600 µM | 500 µM | 7.4 fold | 20.2 fold | 10.7 fold | 12.7 fold | significantly overexpressed | significantly overexpressed | 6.7 fold | 7.4 fold |  |
| COc1cc([C@@H]2c3cc4c(cc3[C@H](O)[C@H]3COC(=O)[C@H]23)OCO4)cc(OC)c1OC [Podophyllotoxin, reference compound] | 0.15 µM | 0.075 µM | 0.175 µM | 0.075 µM | 36% | 0.3 µM | 0.175 µM |  |  |  |  | significantly overexpressed | significantly overexpressed |  |  | cell viability was reduced by up to (fibroblast cell line [2]; fibroblast, 48 hours, PTOX at 0.175 μM): ≤ 36% |
| Pinoresinol |  |  |  |  | 49% |  |  | 5.2 fold | 10.5 fold | 9 fold | 11 fold | significantly overexpressed | significantly overexpressed | 6.6 fold | 9 fold | cell viability (HEK-293 cell line [1]; HEK-293, 48 hours, PINO at 575 μM, LARI at 500 μM): 49%; IC50 (HEK-293 cell line [1]; HEK-293, 24-hour treatment, MTT): 600 µM; IC50 (HEK-293 cell line [1]; HEK-293, 48-hour treatment, MTT): 550 µM; cell viability (fibroblast cell line [2]; fibroblast, 48 hours, PINO at 575 μM, LARI at 500 μM): 49%; IC50 (fibroblast cell line [2]; 48-hour treatment, MTT): 550 µM; IC50 ([3]; SkBr3, 24-hour treatment, MTT): 675 µM; IC50 ([3]; SkBr3, 48-hour treatment, MTT): 575 µM |
